Test results reported in BindingDB's records for doi:10.1016/j.bmc.2010.02.001 (University of Alberta, 2010).

Biological target: LL-diaminopimelate aminotransferase, chloroplastic (Arabidopsis thaliana, UniProt Q93ZN9)
Assay: Inhibition of Arabidopsis thaliana LL-DAP-AT expressed in Escherichia coli by aminobenzaldehyde-based assay
Procedure, shortened: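 Recombinant C-terminal His6-tagged enzyme in 1 mL cells at 0.0043 mg/mL final. Final substrates: 8.5 mM 2-oxoglutarate, 7 mM 2-aminobenzaldehyde, 2.0 mM LL-DAP (racemic DAP), in 100 mM HEPES-KOH pH 7.6. Inhibitor in DMSO at 200, 100, 50, 25, 10 and 5 µM final. A440 read every 2 min for 200 min. Initial slopes compared with the DMSO control gave percentage inhibition, from which IC50 was calculated.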

LL-diaminopimelate aminotransferase, chloroplastic, sequence (Q93ZN9 whole entry): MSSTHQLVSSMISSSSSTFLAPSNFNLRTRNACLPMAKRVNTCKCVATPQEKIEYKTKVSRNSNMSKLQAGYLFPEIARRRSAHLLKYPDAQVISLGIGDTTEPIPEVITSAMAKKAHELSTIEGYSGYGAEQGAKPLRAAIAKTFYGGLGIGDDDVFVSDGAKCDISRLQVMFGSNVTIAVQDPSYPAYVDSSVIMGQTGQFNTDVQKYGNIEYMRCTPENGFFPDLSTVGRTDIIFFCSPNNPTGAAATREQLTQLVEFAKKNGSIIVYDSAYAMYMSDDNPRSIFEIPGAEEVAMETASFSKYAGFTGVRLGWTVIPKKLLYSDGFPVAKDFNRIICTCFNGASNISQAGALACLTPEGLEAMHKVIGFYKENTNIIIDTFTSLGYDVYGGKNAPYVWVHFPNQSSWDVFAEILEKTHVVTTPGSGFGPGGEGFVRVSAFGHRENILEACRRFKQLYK

Compound: NC(N=NCc1ccc(-c2cccc([N+](=O)[O-])c2)o1)=N[N+](=O)[O-] [N'-nitro-2-((5-(3-nitrophenyl)furan-2-yl)methylene)hydrazinecarboximidamide]
- IC50: > 200 µM
